Laboratory results from ChEMBL document CHEMBL1944521, “Amide-modified prenylcysteine based Icmt inhibitors: Structure-activity relationships, kinetic analysis and cellular characterization” (Bioorg Med Chem, 2012).
pIC50: −log10 of the molar value. Activity calls are given as the source filed them. No cut-off for these calls is given here.

Tests used:
[1] = target: T1, Protein-S-isoprenylcysteine O-methyltransferase (Homo sapiens, UniProt O60725); experiment: Noncompetitive inhibition of His-tagged human Icmt membrane protein over-expressed in Saccharomyces cerevisiae 2766 using [14C]-SAM and N-acetyl-S-farnesyl-l-cysteine as substrate measured after 30 mins by scintillation counting
Method in brief: (§1)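 Mode of inhibition: AFC concentration varied at fixed inhibitor levels in the His-hIcmt vapor diffusion assay (14C-SAM, 30 °C, 30 min). Three trials per inhibitor concentration were averaged and plotted as Lineweaver-Burk. KIC and KIU were derived from IC50 by Cheng–Prusoff as adapted by Cer et al.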

[2] = target: T1, Protein-S-isoprenylcysteine O-methyltransferase; experiment: Competitive inhibition of His-tagged human Icmt membrane protein over-expressed in Saccharomyces cerevisiae 2766 using [14C]-SAM and N-acetyl-S-farnesyl-l-cysteine as substrate measured after 30 mins by scintillation counting; method in brief: as §1
[3] = target: T1, Protein-S-isoprenylcysteine O-methyltransferase; experiment: Inhibition of His-tagged human Icmt membrane protein over-expressed in Saccharomyces cerevisiae 2766 using [14C]-SAM and N-acetyl-S-farnesyl-l-cysteine as substrate measured after 30 mins by scintillation counting; conditions: for pIC50: read-out: IC50
[4] = target: T1, Protein-S-isoprenylcysteine O-methyltransferase; experiment: Inhibition of His-tagged human Icmt membrane protein over-expressed in Saccharomyces cerevisiae 2766 using [14C]-SAM and N-acetyl-S-farnesyl-l-cysteine as substrate at 10 uM preincubated on ice and measured after 30 mins by scintillation counting
[5] = target: T1, Protein-S-isoprenylcysteine O-methyltransferase; experiment: Activity at His-tagged human Icmt membrane protein over-expressed in Saccharomyces cerevisiae 2766 using [14C]-SAM as substrate at 25 uM by scintillation counting
[6] = target: T1, Protein-S-isoprenylcysteine O-methyltransferase; experiment: Inhibition of Icmt-mediated GFP-K-Ras membrane localization in human Jurkat T cells at 10 uM after 24 hrs by fluorescent microscopic analysis; assay type: cell-based
Method in brief: (§2)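 Jurkat E6.1 cells were electroporated with 20 μg GFP-K-Ras, then treated 24 h at 37 °C with DMSO, simvastatin (20 μM) or compound (0.1, 1, 10 μM). Cells were put on polylysine coverslips, fixed in 3% formaldehyde and viewed by fluorescence microscopy. Localization was scored visually as normal, partial or complete mislocalization in random fields of 100 cells; three independent experiments.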

[7] = target: T1, Protein-S-isoprenylcysteine O-methyltransferase; experiment: Inhibition of Icmt-mediated GFP-K-Ras membrane localization in human Jurkat T cells at 0.1 uM after 24 hrs by fluorescent microscopic analysis; assay type: cell-based; method in brief: as §2
[8] = target: T1, Protein-S-isoprenylcysteine O-methyltransferase; experiment: Inhibition of Icmt in TCR-stimulated human Jurkat T cells assessed as inhibition of Ras-mediated Erk activation at 25 uM after 24 hrs by immunoblot analysis relative to control; assay type: cell-based
Method in brief: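 Jurkat cells were treated 24 h with compound (25 μM), vehicle or simvastatin (36.7 μM), then held with anti-CD-3ε (20 μg/mL) 15 min on ice and stimulated 10 min at 37 °C. Triton lysates were run on 6–15% gels and immunoblotted for phospho-Erk, with GAPDH as loading control. Bands were quantified by densitometry relative to control; three independent experiments.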

[9] = target: T1, Protein-S-isoprenylcysteine O-methyltransferase; experiment: Inhibition of Icmt in TCR-stimulated human Jurkat T cells assessed as inhibition of Ras activation at 25 uM after 24 hrs by immunoblot analysis; assay type: cell-based
Method in brief: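 Jurkat cells were treated 24 h with compound (25 μM), vehicle or simvastatin (36.7 μM), then held with anti-CD-3ε (20 μg/mL) 15 min on ice and stimulated 10 min at 37 °C. GTP-Ras was pulled down from NP40 lysates on GST-RBD glutathione beads (30 min, 4 °C) and immunoblotted with anti-pan-Ras. Bands were quantified by densitometry; three independent experiments.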

T1 sequence (O60725 whole entry, the tested form may be a part): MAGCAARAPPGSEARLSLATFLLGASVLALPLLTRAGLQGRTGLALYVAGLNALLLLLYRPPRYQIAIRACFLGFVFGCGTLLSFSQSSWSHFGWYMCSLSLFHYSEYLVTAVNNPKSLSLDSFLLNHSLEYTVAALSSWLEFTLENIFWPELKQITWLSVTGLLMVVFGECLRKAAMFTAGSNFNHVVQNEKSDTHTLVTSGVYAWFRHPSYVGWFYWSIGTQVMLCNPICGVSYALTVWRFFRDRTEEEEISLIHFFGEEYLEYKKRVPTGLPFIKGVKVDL

Structure (SMILES) | pIC50 [3] | inhibition [4] | Activity [5] | further results
CC(C)=CC/C(=C/CSC[C@H](NC(=O)c1ccccc1Oc1ccccc1)C(=O)O)CCc1ccc(-c2ccccc2)cc1 | 5.60 | – | – | inhibition [6]: 75%; inhibition [7]: 35%; Kiuc [1]: 1.9 µM; Kic [2]: 0.5 µM; fold change (FC) [8]: 3; inhibition [9]: Active
CCCCCCCCCCCSC[C@H](NC(=O)c1ccccc1Oc1ccccc1)C(=O)O | 3.68 | Active | inactive | –
CC(C)=CCC/C(C)=C/CC/C(C)=C/CSC[C@H](NC(=O)c1ccccc1COCc1ccccc1)C(=O)O | 4.31 | Active | inactive | –
CC(=O)N[C@@H](CSC/C=C(\C)CC/C=C(\C)CCC=C(C)C)C(=O)O | – | – | – | IC50 [3]: Not Active
CC(C)=CCC/C(C)=C/CC/C(C)=C/CSC[C@H](NC(=O)c1cccc2c1oc1ccccc12)C(=O)O | 4.24 | Active | inactive | –
CC(C)=CCC/C(C)=C/CC/C(C)=C/CSC[C@H](NC(=O)c1ccc(Oc2ccccc2)cc1)C(=O)O | 4.20 | – | inactive | –

Continued, in another order:

pIC50 [3] | inhibition [4] | Activity [5] | Structure (SMILES) | further results
5.21 | – | – | CC(C)=CCC/C(C)=C/CC/C(C)=C/CSC[C@H](NC(=O)c1ccccc1Oc1ccccc1)C(=O)O | Kiuc [1]: 4.8 µM; Kic [2]: 1.4 µM
5.17 | Active | inactive | CC(C)=CCC/C(C)=C/CC/C(C)=C/CSC[C@@H](C(=O)O)N(C)C(=O)c1ccccc1Oc1ccccc1 | –
4.12 | Active | inactive | CC(C)=CCC/C(C)=C/CC/C(C)=C/CSC[C@H](NC(=O)c1ccccc1COc1ccccc1)C(=O)O | –
4.87 | Active | inactive | CC(C)=CCC/C(C)=C/CC/C(C)=C/CSC[C@H](NC(=O)c1ccccc1OCc1ccccc1)C(=O)O | –
5.11 | Active | inactive | CC(C)=CCC/C(C)=C/CC/C(C)=C/CSC[C@@H](NC(=O)c1ccccc1Oc1ccccc1)C(=O)O | –
4.42 | Active | inactive | CC(C)=CCC/C(C)=C/CC/C(C)=C/CSC[C@H](NC(=O)c1ccccc1Cc1ccccc1)C(=O)O | –
4.83 | Active | inactive | CC(C)=CCC/C(C)=C/CC/C(C)=C/CSC[C@H](NC(=O)c1ccccc1Sc1ccccc1)C(=O)O | –
4.65 | – | inactive | CC(C)=CCC/C(C)=C/CC/C(C)=C/CSC[C@H](NC(=O)c1cccc(Oc2ccccc2)c1)C(=O)O | –
4.42 | – | inactive | CC(C)=CCC/C(C)=C/CC/C(C)=C/CC/C(C)=C/CSC[C@H](NC(=O)c1ccccc1Oc1ccccc1)C(=O)O | –
